# Most compounds without a hit are left out; they make up all but 2.8% or so of the library.
# AI-2 QS mod – Vibrio harveyi AI-2 quorum sensing modulators, primary screen, JMH597 strain, luminescence/OD600 ratio | Vibrio harveyi JMH597 AI-2 luminescence/OD600 ratio, 9 h; stronger effect = lower value; strain lacks LuxN and CqsS sensors; 0 = neutral-control median | activity change, % at 7.5 µM | actives 0.4% (n = 300,000); in the data active = activity change below about -75%, passing the limit was not always enough;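 also: luminescence divided by OD600 gain over 9 h not by final OD600 alone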
# PP1 counter – PP1-alpha phosphatase inhibitors, primary screen, counter-screen for PP5 inhibitor project, biochemical, fluorescence, OMFP substrate, single point. purified PP1alpha. inhibition, % at 6.7 µM. actives 0.9% (n = 320,000);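 active = inhibition above the mean inhibition of all tested compounds plus 3 SD, computed separately for each screening campaign, cut at about 15% in these data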
# Target sequence (P62136 whole entry, looked up): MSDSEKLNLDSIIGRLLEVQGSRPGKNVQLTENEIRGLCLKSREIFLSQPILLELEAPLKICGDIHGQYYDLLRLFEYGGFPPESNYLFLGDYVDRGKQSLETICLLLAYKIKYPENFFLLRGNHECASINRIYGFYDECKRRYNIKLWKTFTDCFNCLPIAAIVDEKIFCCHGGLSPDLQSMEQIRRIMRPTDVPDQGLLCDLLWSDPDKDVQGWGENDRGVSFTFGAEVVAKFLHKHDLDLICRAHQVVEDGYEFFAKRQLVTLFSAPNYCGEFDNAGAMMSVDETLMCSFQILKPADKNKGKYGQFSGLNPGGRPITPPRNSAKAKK
# UBC13 polyUb – UBC13 polyubiquitin chain formation inhibitors, primary screen, biochemical, TR-FRET, uHTS; Ubiquitin-conjugating enzyme E2 N (Homo sapiens), P61088; inhibition, % at 20 µM; actives 0.47% (n = 330,000); AID 485273, 2010; in the data active = inhibition above about 45%, passing the limit was not always enough
# Target sequence (P61088 whole entry, looked up): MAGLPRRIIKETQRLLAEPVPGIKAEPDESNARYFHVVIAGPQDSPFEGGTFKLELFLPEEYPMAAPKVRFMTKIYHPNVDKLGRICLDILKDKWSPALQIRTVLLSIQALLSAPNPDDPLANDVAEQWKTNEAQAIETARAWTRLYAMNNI
# p-CIP stab down – p/CIP-EGFP fusion destabilizers, primary screen, fluorescence, F442A cells | AID 1984, 2009 | decrease of EGFP signal, % at 10 µM | actives 0.01% (n = 290,000) | 16 h | Q05BA5;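 active = EGFP signal decrease of at least 30% at 10 µM or well 3 SD below plate mean, unless failing retest; inactive = the rest, including hits failing retest or dose response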
# T cruzi repl – inhibitors of intracellular T. cruzi growth, primary screen, luminescence, NIH3T3 host cells | T. cruzi beta-gal in NIH3T3, 90 h | inhibition, % (no concentration beside the values) | actives 1.4% (n = 300,000) | AID 1885, 2009;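 active = mean inhibition across valid replicates above about 55%, limit read from the data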;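 also: signal also drops with host cell toxicity which is not excluded here; 0% = plate median of DMSO wells and 100% = zero luminescence signal; higher percent means less beta-gal luminescence so fewer parasites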
#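 Read-out: Parasite load inhibition, % | Test system: Mouse NIH/3T3 fibroblasts infected with β-gal-expressing T. cruzi Tulahuen C4 | Amount: 5,000 cells/well | Medium: DMEM, 2% fetal bovine serum | Signal: GalScreen β-gal luminescence, detergent lysis, 60 min | Timing: 3 h attach, ≥90 h co-culture | Also added: Tulahuen C4 trypomastigotes, 5000/well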
# PP1 inh confirm – PP1 phosphatase inhibitors, confirmation, biochemical, fluorescence, OMFP substrate, triplicate. inhibition, % at 6.7 µM. shares compounds with PP1 counter. actives 52% (n = 1,900). AID 2358, 2010. purified PP1alpha;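 active = mean PP1 inhibition above a set limit taken from the earlier primary screen, cut at about 15% in these data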
# PP5 inh counter – PP5 phosphatase inhibition by PP1 hits, confirmation, counter-screen for PP1 inhibitor project, biochemical, fluorescence, triplicate; shares compounds with PP1 counter; purified PP5c, OMFP fluorescence; inhibition, % at 6.7 µM; actives 4% (n = 1,900); AID 2360, 2010;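 active = mean PP5 inhibition over triplicate wells above about 9.5% taken from the earlier PP1 screen, limit read from the data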
# Starred values were filed as active, the others as inactive; x = no result given.
SMILES,AI-2 QS mod,PP1 counter,UBC13 polyUb,p-CIP stab down,T cruzi repl,PP1 inh confirm,PP5 inh counter
CCCCCCSc1cccc(-c2nc3cc(C)ccn3c2NCc2ccccc2)c1,20.3,19.4*,9.6,x,19.9,4.1,-0.1
COc1ccc(-c2ccnc3nc(-n4cccc4)nn23)cc1,26.4,18.6*,12.8,0.8,11.5,19.5*,-5.0
N#Cc1ccc(N2CCCNCC2)nc1,26.7,-0.7,-5.1,0.4,-3.2,x,x
COCCNC(=O)c1c(CSc2ccc(Cl)cc2)noc1C(=O)NCc1ccccc1,1.6,2.8,11.0,x,12.0,x,x
Cc1ccc(C(=O)N2CCN(c3ccccc3)CC2)cc1C,28.2,32.3*,1.6,-1.1,-35.3,-0.2,-2.0
CC(=O)C1=C(O)C(=O)N(c2cc(C(C)(C)C)on2)C1c1ccc(Br)cc1 (stereo unspecified),35.1,19.6*,-15.6,-2.7,4.7,21.6*,-1.5
C#CCn1cc(/C=N/Nc2nc3ccccc3[nH]2)c2ccccc21,26.7,21.7*,12.3,-11.3,36.9,23.8*,1.9
CCCCn1c(N)c(N(Cc2ccccc2OC)C(=O)COc2ccc(C)cc2)c(=O)[nH]c1=O,22.7,-8.2,-1.7,x,5.5,x,x
O=C(NCC1CCCN1S(=O)(=O)c1cccs1)c1cccc([N+](=O)[O-])c1 (stereo unspecified),17.3,-1.2,-6.8,x,-1.0,x,x
O=C(COC(=O)CNC(=O)c1ccccc1)NC1CCCC1,x,x,-0.9,x,x,x,x
O=S(=O)(Cc1cc(NCc2ccccc2)nc(-c2ccccn2)n1)c1ccccc1,36.4,39.4*,-9.6,-23.0,27.3,46.3*,-0.3
O=c1[nH]n2c(=O)c3c([nH]c2c1N=Nc1cccc(Cl)c1)CCCC3,8.7,36.5*,-77.8,-10.5,-3.3,26.1*,-0.2
COc1cc(C(F)(F)F)nc(-c2ccccn2)n1,69.8,-0.5,3.7,-0.7,6.5,x,x
N#Cc1c(SCC(=O)Nc2nc3ccc(Br)cc3s2)sc2c(O)cc(=O)[nH]c12,35.7,17.7*,-5.0,0.6,-4.7,12.9,0.5
CC(=O)c1sc2nc(-c3ccco3)ccc2c1N,41.7,3.6,-2.6,-4.5,1.5,x,x
O=C1/C(=C/C=C/c2ccco2)SC(=S)N1c1ccc(O)cc1,53.8,38.3*,44.6,-5.5,-6.2,6.3,-2.0
O=C(NC(C(=O)N/N=C/c1c2ccccc2cc2ccccc12)c1n[nH]c(=O)c2ccccc12)c1ccccc1 (stereo unspecified),24.5,18.3*,-20.7,29.7,17.1,16.6*,-1.9
CCOC(=O)c1cnc(-n2nc(C)cc2C)nc1NNc1ncc(-c2ccccc2)cn1,5.2,22.7*,-37.0,3.3,15.3,21.6*,-2.3
O=C(c1ccc(Cn2c(=S)[nH]c3ccc(N4CCOCC4)cc3c2=O)cc1)N1CCN(c2ccc(F)cc2)CC1,6.6,17.6*,19.5,-15.2,84.8*,19.1*,-0.6
COc1cnc(-c2ccccn2)nc1Sc1ccc(F)cc1,2.7,43.0*,3.8,-9.8,-48.7,51.0*,0.4
CCCCN(CC)C(=S)Nc1ccc2nc(N3CCN(C)CC3)cc(C)c2c1,15.5,-2.4,4.0,0.6,36.3,x,x
CC1=CC(=O)c2c(O)ccc(O)c2C1=O,x,28.2*,x,-6.9,x,2.2,28.0*
Cc1cc(N2C(=O)C(O)=C(C(=O)c3ccco3)C2c2cccc(Oc3ccccc3)c2)no1 (stereo unspecified),30.4,25.3*,-23.6,-14.6,-11.5,26.4*,2.2
Cc1nn2c(NCCCN(C)C)c3c(nc2c1-c1ccccc1)CCCC3,28.4,-0.6,22.1,-6.6,49.5,x,x
CCN(CC)CCN1C(=O)/C(=C\c2ccc(Cl)c([N+](=O)[O-])c2)SC1=Nc1ccc(OC)cc1,8.6,18.7*,13.2,-8.9,56.7*,-5.9,1.6
SMILES,AI-2 QS mod,PP1 counter,UBC13 polyUb,p-CIP stab down,T cruzi repl,PP1 inh confirm,PP5 inh counter
O=C(N/N=C/c1ccccn1)c1cc(-c2ccc3ccccc3c2)n[nH]1,51.5,27.6*,16.5,-7.4,-35.6,62.4*,5.6
Cc1ccc(S(=O)(=O)NCCCCC(NC(=O)OC(C)(C)C)C(=O)O)cc1 (stereo unspecified) (tested in a mixture with another compound),6.2,-2.6,-0.3,-2.6,4.9,x,x
COc1cccc(-c2cc(N)nn2C(=O)Nc2ccc(Cl)cc2)c1,17.1,23.1*,12.4,-10.6,8.5,16.5*,7.2
CN(C)CCCN=Cc1c(-c2ccccc2)[nH]n(-c2nc3ccccc3s2)c1=O,11.2,25.8*,15.2,-1.3,12.1,4.2,-3.2
Cc1ccc(S(=O)(=O)N2[C@@H](c3ccc(C(C)(C)C)cc3)C(C(=O)O)=CC[C@H]2c2ccc3c(c2)OCO3)cc1,x,x,-18.8,x,x,x,x
CC(NC(=O)COc1ncnc2cc([N+](=O)[O-])ccc12)c1ccccc1 (stereo unspecified),15.1,0.4,-14.1,0.1,-10.5,x,x
CCOc1ccc(CCNC(=O)COC(=O)c2cc(S(=O)(=O)N3CCOCC3)ccc2F)cc1OCC,73.9,x,-6.8,-7.7,-18.1,x,x
COc1ccc(C(CNC(=O)c2cccc(S(=O)(=O)N(C)c3ccccc3)c2)N2CCCC2)cc1 (stereo unspecified),x,1.9,9.7,x,x,x,x
CCOc1ccc(NC(=O)CN(c2ccc([N+](=O)[O-])cc2)S(=O)(=O)c2ccccc2)cc1,-7.5,3.7,0.5,-6.3,44.2,x,x
COc1nc(-c2ccccc2)ccc1-c1noc(-c2ccco2)n1,-5.1,-1.4,9.2,3.7,5.9,x,x
COc1cc(/C=N\NC(=O)c2ccc(Cn3cc(Br)c([N+](=O)[O-])n3)o2)cc(OC)c1O,31.4,-4.8,-0.8,-4.8,51.6,x,x
Cc1nc2ccccn2c1CN(C)C(=O)C1CCC(=O)N(Cc2cccc(F)c2)C1 (stereo unspecified),18.6,-1.9,10.2,1.2,-5.2,x,x
